# Results from ChEMBL document CHEMBL1138415, “Analogues of the dopamine D2 receptor antagonist L741,626: Binding, function, and SAR” (Bioorg Med Chem Lett, 2007).
# Tests used:
# Homo sapiens [1] = species on record: Homo sapiens; experiment: Selectivity for human dopamine D2L receptor over human dopamine D3 receptor
# Homo sapiens [2] = species on record: Homo sapiens; experiment: Selectivity for human dopamine D2L receptor over human dopamine D4 receptor
# D(2) dopamine receptor [3] = molecular target: T1, D(2) dopamine receptor (Homo sapiens, UniProt P14416); experiment: Displacement of [125I]IABN from human dopamine D2L receptor expressed in HEK293 cells; assay type: cell-based
# D(3) dopamine receptor [4] = molecular target: T2, D(3) dopamine receptor (Homo sapiens, UniProt P35462); experiment: Displacement of [125I]IABN from human dopamine D3 receptor expressed in HEK293 cells; assay type: cell-based
# D(2) dopamine receptor [5] = molecular target: T1, D(2) dopamine receptor; experiment: Antagonist activity at human dopamine D2 receptor expressed in CHO cells assessed as inhibition of quinpirole stimulated mitogenesis; assay type: functional, cell-based
# In short: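 Functional mitogenesis assay in CHO cells transfected with human D2 receptor; antagonism measured as inhibition of quinpirole-stimulated mitogenesis (agonism tested as stimulation); EC50 reported; run via NIDA CTDP contract protocol.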
# D(4) dopamine receptor = molecular target: T3, D(4) dopamine receptor (Homo sapiens, UniProt P21917); experiment: Displacement of [125I]IABN from human dopamine D4 receptor expressed in HEK293 cells; assay type: cell-based
# T3 sequence (P21917 whole entry): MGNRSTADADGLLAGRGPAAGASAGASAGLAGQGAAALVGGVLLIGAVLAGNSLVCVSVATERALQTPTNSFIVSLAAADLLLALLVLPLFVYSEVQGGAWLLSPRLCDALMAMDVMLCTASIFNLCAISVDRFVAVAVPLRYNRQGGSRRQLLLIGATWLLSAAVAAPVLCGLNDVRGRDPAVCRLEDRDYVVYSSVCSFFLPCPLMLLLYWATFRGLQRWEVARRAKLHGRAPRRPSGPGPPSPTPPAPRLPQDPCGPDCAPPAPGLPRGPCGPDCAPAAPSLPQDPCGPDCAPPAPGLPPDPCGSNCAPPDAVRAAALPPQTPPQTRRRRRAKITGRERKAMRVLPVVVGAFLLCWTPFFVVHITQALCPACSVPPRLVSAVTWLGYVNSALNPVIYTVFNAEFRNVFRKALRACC
# In short: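 Competition binding on HEK 293 cells transfected with human D2L or D4 dopamine receptors; radioligand [125I]IABN displaced by test ligand; Ki values derived.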
# D(3) dopamine receptor [6] = molecular target: T2, D(3) dopamine receptor; experiment: Antagonist activity at human dopamine D3 receptor expressed in CHO cells assessed as inhibition of quinpirole stimulated mitogenesis; assay type: functional, cell-based
# T1 sequence (P14416 whole entry): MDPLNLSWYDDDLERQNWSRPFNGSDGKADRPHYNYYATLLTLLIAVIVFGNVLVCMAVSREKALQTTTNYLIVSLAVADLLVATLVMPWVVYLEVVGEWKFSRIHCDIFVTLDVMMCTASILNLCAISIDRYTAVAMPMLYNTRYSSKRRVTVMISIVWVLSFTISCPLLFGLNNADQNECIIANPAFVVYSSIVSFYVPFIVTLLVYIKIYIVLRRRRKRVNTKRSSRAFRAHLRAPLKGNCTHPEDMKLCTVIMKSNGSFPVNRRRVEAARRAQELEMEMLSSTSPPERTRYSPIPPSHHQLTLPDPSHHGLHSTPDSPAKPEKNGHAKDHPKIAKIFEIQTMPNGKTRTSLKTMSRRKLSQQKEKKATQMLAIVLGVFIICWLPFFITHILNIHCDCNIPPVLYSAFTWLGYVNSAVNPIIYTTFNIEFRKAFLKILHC
# T2 sequence (P35462 whole entry): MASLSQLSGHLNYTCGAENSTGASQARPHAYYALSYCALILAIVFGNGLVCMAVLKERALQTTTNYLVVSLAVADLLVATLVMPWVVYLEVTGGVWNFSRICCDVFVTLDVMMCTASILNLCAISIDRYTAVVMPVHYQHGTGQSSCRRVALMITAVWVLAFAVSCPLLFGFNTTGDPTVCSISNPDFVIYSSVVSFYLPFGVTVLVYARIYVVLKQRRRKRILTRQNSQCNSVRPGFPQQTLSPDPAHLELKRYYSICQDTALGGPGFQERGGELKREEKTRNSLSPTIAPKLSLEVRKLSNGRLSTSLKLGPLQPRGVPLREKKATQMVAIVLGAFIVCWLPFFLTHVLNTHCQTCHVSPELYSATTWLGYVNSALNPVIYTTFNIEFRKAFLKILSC
SMILES,Ratio Ki (Homo sapiens [1]),Ratio Ki (Homo sapiens [2]),Ki (D(2) dopamine receptor [3]) [nM],Ki (D(3) dopamine receptor [4]) [nM],EC50 (D(2) dopamine receptor [5]) [nM],Ki (D(4) dopamine receptor) [nM],EC50 (D(3) dopamine receptor [6]) [nM]
COC(=O)C1(c2ccc(Cl)cc2)CCN(Cc2c[nH]c3ccccc23)CC1,9,66,60,544,76.7,3930,–
CSc1ccc(C2(O)CCN(Cc3coc4ccccc34)CC2)cc1,3,3,54,139,–,153,–
C=CCOC1(c2ccc(Cl)cc2)CCN(Cc2c[nH]c3ccccc23)CC1,4,7,165,718,–,1190,–
OCC1(c2ccc(Cl)cc2)CCN(Cc2c[nH]c3ccccc23)CC1,0.04,1,2370,106,–,1940,–
OC1(c2ccc(Cl)c(Cl)c2)CCN(Cc2n[nH]c3ccccc23)CC1,0.4,2,438,156,–,677,–
OC1(c2ccccc2Cl)CCN(Cc2c[nH]c3ccccc23)CC1,5,7,382,1860,586,2820,–
OC1(c2ccc(Cl)cc2)CCN(Cc2n[nH]c3ccccc23)CC1,1,4,548,440,–,2150,–
CC(=O)NCC1(c2ccc(Cl)cc2)CCN(Cc2c[nH]c3ccccc23)CC1,6,2,2000,12500,–,4450,–
OC1(c2ccc(Cl)cc2)CCN(Cc2cc3ccccc3[nH]2)CC1,–,–,> 10000,–,–,> 20000,–
N#CC1(c2ccc(Cl)cc2)CCN(Cc2c[nH]c3ccccc23)CC1,3,11,199,684,225,2270,–
COc1ccc(C2(O)CCN(Cc3c[nH]c4ccccc34)CC2)cc1,12,4,177,2130,–,679,–
CC1(c2ccc(Cl)cc2)CCN(Cc2c[nH]c3ccccc23)CC1,2,3,992,2100,314,2750,347
OC1(c2ccc(Cl)cc2)CCN(Cc2coc3ccccc23)CC1,3,19,21,53,–,404,–
OC1(c2ccc(-c3ccccc3)cc2)CCN(Cc2c[nH]c3ccccc23)CC1,5,1,98.4,467,–,129,–
CC(=O)NC1(c2ccc(Cl)cc2)CCN(Cc2c[nH]c3ccccc23)CC1,2,4,83.1,193,24.8,348,–
OC1(c2cccc(Cl)c2)CCN(Cc2c[nH]c3ccccc23)CC1,3,27,129,450,83.4,3540,–
CCCCCCOc1ccc(C2(O)CCN(Cc3c[nH]c4ccccc34)CC2)cc1,12,9,159,1950,216,1490,–
CCOC(=O)C1(c2ccc(Cl)cc2)CCN(Cc2c[nH]c3ccccc23)CC1,12,60,58.8,724,–,3520,–
Cn1cc(CN2CCC(O)(c3ccc(Cl)cc3)CC2)c2ccccc21,8,174,29.6,238,20,5140,98.6

SMILES,Ratio Ki (Homo sapiens [1]),Ratio Ki (Homo sapiens [2]),Ki (D(2) dopamine receptor [3]) [nM],Ki (D(3) dopamine receptor [4]) [nM],EC50 (D(2) dopamine receptor [5]) [nM],Ki (D(4) dopamine receptor) [nM],EC50 (D(3) dopamine receptor [6]) [nM]
OC1(c2cccc(Cl)c2Cl)CCN(Cc2c[nH]c3ccccc23)CC1,10,59,26.1,273,34.3,1550,232
COC1(c2ccc(Cl)cc2)CCN(Cc2c[nH]c3ccccc23)CC1,4,–,68.1,262,34.7,34.1,248
COc1ccc2[nH]cc(CN3CCC(O)(c4ccc(SC)cc4)CC3)c2c1,105,103,5.5,580,–,567,–
CCCCCCn1cc(CN2CCC(O)(c3ccc(Cl)cc3)CC2)c2ccccc21,3,47,188,488,166,8890,661
FC1(c2ccc(Cl)cc2)CCN(Cc2c[nH]c3ccccc23)CC1,2,3,120,211,–,365,–
OC1(c2ccc(Cl)cc2)CCCN(Cc2c[nH]c3ccccc23)C1 (centres undefined),1,1,4270,4270,–,2440,–
OC1(c2ccc(Cl)cc2)CCCN(Cc2c[nH]c3ccccc23)CC1 (centres undefined),10,19,201,2100,260,3870,–
NC1(c2ccc(Cl)cc2)CCN(Cc2c[nH]c3ccccc23)CC1,2,12,184,382,–,2290,–
OC1(c2cccc(C(F)(F)F)c2)CCN(Cc2c[nH]c3ccccc23)CC1,5,35,106,570,69.1,3750,–
NCC1(c2ccc(Cl)cc2)CCN(Cc2c[nH]c3ccccc23)CC1,–,–,> 10000,> 5000,–,> 20000,–
OC1(c2ccc(Cl)c(Cl)c2)CCN(Cc2c[nH]c3ccccc23)CC1,16,159,6.9,111,15.3,1100,41.5
OC1(Cc2ccc(Cl)cc2)CCN(Cc2c[nH]c3ccccc23)CC1,2,1,2890,5480,–,3930,–
OC1(c2ccc(Cl)cc2)CCN(Cc2c[nH]c3ccccc23)CC1,–,–,–,163,–,1520,90.4
OC1(c2ccc(F)cc2)CCN(Cc2c[nH]c3ccccc23)CC1,4,48,127,490,–,6090,–
Oc1ccc(C2(O)CCN(Cc3c[nH]c4ccccc34)CC2)cc1,3,0.3,5360,16800,–,1360,–
Cc1[nH]c2ccccc2c1CN1CCC(O)(c2ccc(Cl)cc2)CC1,3,194,15.4,44.1,2.13,2990,20.2
OC1(c2ccc(Cl)c(Cl)c2)CCN(Cc2coc3ccccc23)CC1,1,8,21,28,–,167,–
CSc1ccc(C2(O)CCN(Cc3c[nH]c4ccccc34)CC2)cc1,27,13,23.9,638,–,319,–
